Reference: ChEMBL document CHEMBL1926614, “Substituted thiazoles V. synthesis and antitumor activity of novel thiazolo[2,3-b]quinazoline and pyrido[4,3-d]thiazolo[3,2-a]pyrimidine analogues” (2012)

Tests used:
Format in all cases: functional
CCRF-CEM = test: Growth inhibition of human CCRF-CEM cells at 10 uM after 48 hrs by coulter counting; details: read-out: GI
Summary of the method: (§1)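 Single-dose primary screen across the full NCI 60-cell-line panel. Stocks were made in DMSO and diluted in PBS to a final DMSO below 1%. Cultures at 6 × 10⁴ cells/ml were run in duplicate wells alongside PBS/DMSO vehicle controls at 37 °C in humidified 5% CO₂. Data were expressed as percent growth of treated cells.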

UACC-62 = test: Growth inhibition of human UACC62 cells at 10 uM after 48 hrs by coulter counting; details: UACC-62, 48 h, read-out: GI
Summary of the method: (§2)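 Single-dose screen in the NCI 60 human tumor cell line panel (nine subpanels). Compounds dissolved in DMSO and diluted in phosphate buffered saline, keeping final DMSO below 1%. Added in duplicate wells to cells at 6 × 10⁴ cells/ml. Controls held PBS and DMSO at matching dilutions. Incubated at 37 °C, humidified, 5% CO₂. Reported as percent growth of treated cells.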

HT-29 = test: Growth inhibition of human HT-29 cells at 10 uM after 48 hrs by coulter counting; details: HT-29, 48 h, read-out: GI; summary of the method: as §1
RPMI-8226 = test: Growth inhibition of human RPMI8226 cells at 10 uM after 48 hrs by coulter counting; details: RPMI-8226, 48 h, read-out: GI; summary of the method: as §1
SK-MEL-2 = test: Growth inhibition of human SK-MEL-2 cells at 10 uM after 48 hrs by coulter counting; details: SK-MEL-2, 48 h, read-out: GI; summary of the method: as §1
SNB-19 = test: Growth inhibition of human SNB19 cells at 10 uM after 48 hrs by coulter counting; details: SNB-19, 48 h, read-out: GI; summary of the method: as §1
OVCAR-4 = test: Growth inhibition of human OVCAR4 cells at 10 uM after 48 hrs by coulter counting; details: OVCAR-4, 48 h, read-out: GI; summary of the method: as §1
NCI/ADR-RES = test: Growth inhibition of human NCI/ADR-RES cells at 10 uM after 48 hrs by coulter counting; details: read-out: GI; summary of the method: as §1
NCI-H226 = test: Growth inhibition of human NCI-H226 cells at 10 uM after 48 hrs by coulter counting; details: NCI-H226, 48 h, read-out: GI; summary of the method: as §1
M14 = test: Growth inhibition of human M14 cells at 10 uM after 48 hrs by coulter counting; details: M14, 48 h, read-out: GI; summary of the method: as §1
K562 = test: Growth inhibition of human K562 cells at 10 uM after 48 hrs by coulter counting; details: K562, 48 h, read-out: GI; summary of the method: as §1
BT-549 = test: Growth inhibition of human BT549 cells at 10 uM after 48 hrs by coulter counting; details: BT-549, 48 h, read-out: GI; summary of the method: as §1
NCI-H522 = test: Growth inhibition of human NCI-H522 cells at 10 uM after 48 hrs by coulter counting; details: NCI-H522, 48 h, read-out: GI; summary of the method: as §1
LOX IMVI = test: Growth inhibition of human LOXIMVI cells at 10 uM after 48 hrs by coulter counting; details: read-out: GI; summary of the method: as §1
HOP-62 = test: Growth inhibition of human HOP62 cells at 10 uM after 48 hrs by coulter counting; details: HOP-62, 48 h, read-out: GI; summary of the method: as §1
EKVX = test: Growth inhibition of human EKVX cells at 10 uM after 48 hrs by coulter counting; details: read-out: GI; summary of the method: as §1
SF-268 = test: Growth inhibition of human SF268 cells at 10 uM after 48 hrs by coulter counting; details: SF-268, 48 h, read-out: GI; summary of the method: as §1
T47D = test: Growth inhibition of human T47D cells at 10 uM after 48 hrs by coulter counting; details: read-out: GI; summary of the method: as §2
SK-MEL-28 = test: Growth inhibition of human SK-MEL-28 cells at 10 uM after 48 hrs by coulter counting; details: SK-MEL-28, 48 h, read-out: GI; summary of the method: as §1
HCC 2998 = test: Growth inhibition of human HCC2998 cells at 10 uM after 48 hrs by coulter counting; details: HCC 2998, 48 h, read-out: GI; summary of the method: as §1
[1] = Growth inhibition of human NCI-322M cells at 10 uM after 48 hrs by coulter counting; details: read-out: GI; summary of the method: as §1
SF-295 = test: Growth inhibition of human SF295 cells at 10 uM after 48 hrs by coulter counting; details: SF-295, 48 h, read-out: GI; summary of the method: as §1
NCI-H460 = test: Growth inhibition of human NCI-H460 cells at 10 uM after 48 hrs by coulter counting; details: NCI-H460, 48 h, read-out: GI; summary of the method: as §1
CAKI-1 = test: Growth inhibition of human Caki1 cells at 10 uM after 48 hrs by coulter counting; details: CAKI-1, 48 h, read-out: GI; summary of the method: as §1
SK-MEL-5 = test: Growth inhibition of human SK-MEL-5 cells at 10 uM after 48 hrs by coulter counting; details: SK-MEL-5, 48 h, read-out: GI; summary of the method: as §1
HL-60(TB) = test: Growth inhibition of human HL-60(TB) cells at 10 uM after 48 hrs by coulter counting; details: HL-60, 48 h, read-out: GI
Summary of the method: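 Test compound was dissolved in DMSO and diluted in phosphate-buffered saline to a final DMSO level below 1%. Dilutions were plated in duplicate with cell culture at 6 × 10⁴ cells/ml. Vehicle controls held PBS and DMSO at matching dilutions. Incubation was at 37 °C, humidified, under 5% CO₂. Data were reported as percent growth of treated cells.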

KM12 = test: Growth inhibition of human KM12 cells at 10 uM after 48 hrs by coulter counting; details: KM12, 48 h, read-out: GI; summary of the method: as §1
A498 = test: Growth inhibition of human A498 cells at 10 uM after 48 hrs by coulter counting; details: A498, 48 h, read-out: GI; summary of the method: as §1
DU-145 = test: Growth inhibition of human DU145 cells at 10 uM after 48 hrs by coulter counting; details: DU-145, 48 h, read-out: GI; summary of the method: as §1
SF-539 = test: Growth inhibition of human SF539 cells at 10 uM after 48 hrs by coulter counting; details: SF-539, 48 h, read-out: GI; summary of the method: as §1
A549 = test: Growth inhibition of human A549 cells at 10 uM after 48 hrs by coulter counting; details: A549, 48 h, read-out: GI; summary of the method: as §1
HCT-116 = test: Growth inhibition of human HCT116 cells at 10 uM after 48 hrs by coulter counting; details: HCT-116, 48 h, read-out: GI; summary of the method: as §1
IGROV-1 = test: Growth inhibition of human IGROV1 cells at 10 uM after 48 hrs by coulter counting; details: IGROV-1, 48 h, read-out: GI; summary of the method: as §1
SNB-75 = test: Growth inhibition of human SNB75 cells at 10 uM after 48 hrs by coulter counting; details: SNB-75, 48 h, read-out: GI; summary of the method: as §1
MDA-MB-435 = test: Growth inhibition of human MDA-MB-435 cells at 10 uM after 48 hrs by coulter counting; details: MDA-MB-435, 48 h, read-out: GI; summary of the method: as §1
U-251 = test: Growth inhibition of human U251 cells at 10 uM after 48 hrs by coulter counting; details: U-251, 48 h, read-out: GI; summary of the method: as §2
UO-31 = test: Growth inhibition of human UO31 cells at 10 uM after 48 hrs by coulter counting; details: UO-31, 48 h, read-out: GI; summary of the method: as §2
UACC-257 = test: Growth inhibition of human UACC257 cells at 10 uM after 48 hrs by coulter counting; details: UACC-257, 48 h, read-out: GI; summary of the method: as §2
ACHN = test: Growth inhibition of human ACHN cells at 10 uM after 48 hrs by coulter counting; details: read-out: GI; summary of the method: as §1
MOLT-4 = test: Growth inhibition of human MOLT4 cells at 10 uM after 48 hrs by coulter counting; details: MOLT-4, 48 h, read-out: GI; summary of the method: as §1
MCF7 = test: Growth inhibition of human MCF7 cells at 10 uM after 48 hrs by coulter counting; details: MCF7, 48 h, read-out: GI; summary of the method: as §1
NCI-H23 = test: Growth inhibition of human NCI-H23 cells at 10 uM after 48 hrs by coulter counting; details: NCI-H23, 48 h, read-out: GI; summary of the method: as §1

Measured: inhibition of growth at 10 µM

C1=CN2C(=NC3=C(CCC/C3=C\c3cccs3)C2c2cccs2)S1 (configuration not stated)
28.7%: UO-31
13%: LOX IMVI
10.4%: SNB-75
> 10%: all other assays above
